Experimental data reported in publication PMC10450354 (Bioactive Materials, 2023).

Key:
BMSCs = assay: Transwell migration of BMSCs in coculture; type: cell-based, mouse
Method in brief: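 BMSCs were obtained from 4-week-old SPF C57BL/6J mouse bone marrow, red-cell-lysed at 4 °C for 10 min, and cultured at 37 °C and 5% CO2. They were then cocultured with macrophages given no treatment, IL-4, or IL-4 plus test nanofibers. BMSC migration was assessed at 0, 24 and 48 h and expressed as percentage of migrating cells; mean ± SD, n = 3.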

p-STAT6 = p-STAT6 immunofluorescence in M2-type macrophages; type: cell-based, mouse; details: 24 h; semiquantitative; Ctrl group 1.7%; Fig. 4E
BMDMs = assay: Flow cytometry of M2 markers in BMDMs incubated with IL-4 and UPNs; type: cell-based, mouse; details: for effect of inhibitor on UPN-induced CD206 expression: flow cytometry, IL-4 and UPN induced macrophages
Method in brief: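 Bone marrow cells from C57BL/6J mice were red-cell-lysed and grown as BMDMs at 37 °C and 5% CO2 in M-CSF medium (40 ng/ml). Medium was replenished on days 2 and 3 and renewed on day 5. Groups were untreated, IL-4, test nanofibers, and IL-4 plus test nanofibers. STAT6-IN-1 (p-STAT6 inhibitor) was applied with IL-4 plus nanofibers. CD163 and CD206 were quantified by flow cytometry; mean ± SD, n = 3.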

macrophages [1] = assay: TEM of macrophage mitochondria; type: cell-based, mouse; details: Ctrl group nearly 20%, Fig. 2J
Method in brief: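 Macrophages derived from mouse bone marrow in M-CSF medium (40 ng/ml), refreshed on days 2, 3 and 5, then induced with peptide or nanofibers. Imaged by transmission electron microscopy. Expanded mitochondria scored as a fraction of total mitochondria. Mean ± SD, n = 3.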

macrophages [2] = assay: Microscopic observation of macrophage state with UP and UPN; type: cell-based, mouse; details: 800 μg/ml, 0, 48 and 72 h; Figure S7 A-C
Method in brief: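 Peptide and nanofiber preparations pre-incubated 6 h. Cells then cultured with them for 0, 48 and 72 h. Cell activity state checked by light microscopy alongside a CCK-8 proliferation read (100 μl per 2 ml medium, 2 h, absorbance 450 nm).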

bone defects in mice = assay: Gene transcript sequencing of bone defects in mice treated with UPs; type: in vivo, mouse; details: mice treated with UPs for 14 days (tail vein injection); Fig. 3A

IL-4: interleukin-4, used to induce M2-type macrophages
percentage of migrating cells at 24 h (BMSCs; 24 h, control group nearly 2%, Fig. 5I): 7.2% | number of migrating cells at 48 h (BMSCs; 48 h, control group 4.8%, Fig. 5J): 13.7% | p-STAT6 fluorescence intensity (p-STAT6): 7.8% | expression of CD163 (BMDMs; BMDMs, flow cytometry quantification, n = 3, Ctrl nearly 17.2%, Fig. 3L): 50.3% | expression of CD206 (BMDMs; BMDMs, flow cytometry quantification, n = 3, Ctrl nearly 18.1%, Fig. 3M): 40.9%

Ser-Glu-Ser-Ser-Glu [UP]
percentage of swollen mitochondria (macrophages [1]): 38% | active status of macrophages under the microscope (macrophages [2]): not significantly toxic | expression of Arg1 and CD163 in bone defects (bone defects in mice): marked increase in the expression of Arg1 and CD163

O=C(Nc1ccccc1)c1cc([N+](=O)[O-])ccc1Cl [GW9662]
effect of inhibitor on UPN-induced CD206 expression (BMDMs): inhibited UPN-induced expression of the M2 type macrophage marker CD206

C/C(=C\C(=O)N[C@H](C(=O)N1CCC[C@H]1C(=O)N(c1ccccc1)c1ccc(I)cc1)C(C)(C)C)c1ccc(OP(=O)(O)O)cc1 [STAT6-IN-1]
effect of inhibitor on UPN-induced CD206 expression (BMDMs): inhibited UPN-induced expression of the M2-type macrophage marker CD206
